Source: PubChem BioAssay
Shown are actives, neighbours in structure and some others; about 2.7% of the full set was active somewhere.
MC4R antagonist: MC4R antagonists of cAMP signaling, primary screen, cell-based, TR-FRET, antagonist arm of biased-ligand search; Melanocortin receptor 4 (Homo sapiens), P32245; actives 0.48% (n = 360,000); MC4R-expressing cells, MTII-stimulated cAMP, LANCE TR-FRET; inhibition, % at 6.5 µM;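 active = inhibition above its plate's cutoff, the mean of tested wells on that plate plus 3 SD, cut at about 29% in these data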;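 also: 0% = Melanotan II alone and 100% = Melanotan II plus saturating MCL0020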
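system = U2OS cells with stable human MC4R expression | also added = Melanotan II challenge after compound preincubation | dosing = one concentration, 6.5 µM nominal | incubation = compound 30 min, challenge 1 h, detection 1 h | measured by = TR-FRET with Eu-cAMP and labeled anti-cAMP, 671 nm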
PG9 binder: binders of HIV-1 gp120 antibody PG9, primary screen, biochemical, TR-FRET; HIV-1 gp120 / PG9 antibody interaction; actives 0.43% (n = 360,000); inhibition, % at 6.7 µM; TR-FRET gp120-PG9 antibody binding; in the data active = inhibition above about 8.5%
NR1D1 modulator: modulators of Rev-erb alpha DNA binding, primary screen, biochemical, FITC-DNA, fluorescence polarization, uHTS; actives 0.79% (n = 370,000); Rev-erbα–FITC-DNA binding, 90 min; activity, % at 10 µM;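 active = activity above about 14%, limit read from the data; passing the limit was not always enough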;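 also: 0% = DMSO wells with 35 nM protein and 100% = DMSO wells with 750 nM protein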
Target sequence (P20393 whole entry, looked up): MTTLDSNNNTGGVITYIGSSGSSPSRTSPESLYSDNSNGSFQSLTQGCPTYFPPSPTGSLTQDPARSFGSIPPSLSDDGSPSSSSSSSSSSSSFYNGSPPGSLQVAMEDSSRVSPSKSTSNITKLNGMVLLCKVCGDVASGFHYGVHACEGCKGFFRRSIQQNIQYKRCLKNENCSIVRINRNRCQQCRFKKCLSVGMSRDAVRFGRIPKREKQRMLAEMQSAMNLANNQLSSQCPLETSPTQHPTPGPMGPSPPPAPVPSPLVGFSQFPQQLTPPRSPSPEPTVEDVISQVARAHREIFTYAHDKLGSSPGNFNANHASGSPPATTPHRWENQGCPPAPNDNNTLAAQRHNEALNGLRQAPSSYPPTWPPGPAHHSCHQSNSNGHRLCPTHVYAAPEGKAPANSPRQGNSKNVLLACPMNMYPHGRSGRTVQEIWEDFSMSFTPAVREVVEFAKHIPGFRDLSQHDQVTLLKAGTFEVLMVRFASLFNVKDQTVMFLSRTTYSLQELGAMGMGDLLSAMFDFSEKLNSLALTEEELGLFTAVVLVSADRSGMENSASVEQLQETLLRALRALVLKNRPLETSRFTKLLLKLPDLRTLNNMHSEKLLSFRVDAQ
MC4R ag barr: MC4R agonists recruiting beta-arrestin, primary screen, cell-based, luminescence, agonist arm of biased-ligand search; activation, % at 8.9 µM; U2OS MC4R beta-arrestin complementation; percent of melanotan II response, DMSO zero; actives 0.98% (n = 360,000); AID 540308, 2011;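 active = activation above a per-plate cutoff, the mean activation of sample wells on that plate plus 3 SD, cut at about 8% in these data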
NR2E3 ag-1: inhibitors of NR2E3-RetCOR corepressor binding, primary screen, NR2E3 agonist project, biochemical, TR-FRET, GST-NR2E3, biotin-RetCOR; Photoreceptor-specific nuclear receptor (Homo sapiens), Q9Y5X4; inhibition of corepressor binding, % at 4.78 µM; 1536-well; actives 0.12% (n = 320,000);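 active = percent inhibition above the cutoff of mean plus 3 SD of all tested compounds, set per screening campaign, cut at about 20% in these data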;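 also: 0% = DMSO wells and 100% = biotin wells as full block of FRET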
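Assay system: NR2E3–RetCOR corepressor complex. Quantity: 1.35 nM GST-NR2E3. Buffer or medium: pH 7.5 Tris-based buffer. Reagent: biotinylated RetCOR corepressor at 7 nM final. Schedule: 5 h at 4 °C. Detection: TR-FRET, emission read at 617 and 671 nm. Replicates: one well per compound, singlicate testing.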
NR2E3 ag-2: NR2E3 agonists in two-hybrid cells, primary screen, cell-based, luminescence, CHO-S, Gal4-NCOR/VP16-NR2E3; Photoreceptor-specific nuclear receptor (Homo sapiens), Q9Y5X4; luciferase; inhibition of corepressor binding, % at 3.98 µM; actives 0.35% (n = 360,000); AID 602229, 2012;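 active = inhibition above the mean of all tested compounds plus 3 SD, cut at about 70% in these data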;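 also: 0% = DMSO with NR2E3 transfected cells and 100% = cells lacking NR2E3 construct; higher means lower luciferase signal from less NR2E3 corepressor binding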
MC4R barr conf: MC4R beta-arrestin agonists, retest, confirmation, cell-based, luminescence, U2OS; activation, % at 8.9 µM; shares compounds with MC4R ag barr; U2OS MC4R beta-arrestin recruitment; scaled DMSO 0%, Melanotan II 100%; actives 31% (n = 2,400);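 active = mean activation across replicates above the hit cutoff set in the earlier primary screen, cut at about 8% in these data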
MOR-DOR barr ag: agonists of MOR-DOR heterodimerization, counter-screen for MC4R biased agonist project, cell-based, luminescence; shares compounds with MC4R ag barr; U2OS PathHunter beta-arrestin, beta-gal luminescence; percent of deltorphin B response, DMSO zero; activation, % at 9.2 µM; actives 5.8% (n = 2,400); AID 602194, 2012;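 active = mean activation across replicates exceeds the hit threshold derived in the earlier primary screen, cut at about 18% in these data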;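 also: 100% = deltorphin B at 0.9 µM final and 0% = DMSO alone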
NR2E3 ag conf: NR2E3 agonist confirmation in cells, cell-based, luminescence, CHO-S two-hybrid; actives 51% (n = 2,300); inhibition, % at 3.98 µM; AID 624378, 2012; shares compounds with NR2E3 ag-2; CHO-S mammalian two-hybrid NR2E3-NCOR, luciferase luminescence;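 active = average inhibition above a cutoff equal to the mean inhibition of all tested compounds plus one SD, cut at about 70% in these data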;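 also: 0% = DMSO in NR2E3 cells and 100% = DMSO in cells lacking NR2E3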
VP16 counter: GAL4-VP16 reporter modulators, confirmation, counter-screen for NR2E3 agonist project, cell-based, luminescence, CHO-S, high throughput; shares compounds with NR2E3 ag-2; CHO-S GAL4-VP16 luciferase reporter; inhibition, % at 3.98 µM; actives 29% (n = 2,300); AID 624379, 2012;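 active = mean inhibition above a cutoff equal to the average over all tested compounds plus one standard deviation, cut at about 70% in these data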;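 also: luciferase from a UAS reporter driven by GAL4-VP16 transactivation; 0% = DMSO with VP16-transfected cells and 100% = DMSO with cells lacking VP16; higher means less reporter light so more repression of VP16 activity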
PG9 binder conf: binders of anti-gp120 antibody PG9, confirmation, biochemical, TR-FRET. inhibition, % at 6.7 µM. actives 90% (n = 1,500). shares compounds with PG9 binder. TR-FRET PG9 antibody binding. AID 651571, 2012; in the data active = inhibition above about 9%
PGV04 counter: binders of control antibody PGV04, counter-screen for PG9 antibody binder project, biochemical, TR-FRET, distinct HIV envelope site; actives 95% (n = 1,500); TR-FRET PGV04 antibody-gp120 binding; shares compounds with PG9 binder; inhibition, % at 6.7 µM; AID 651604, 2012; in the data active = inhibition above about 9.5%
An asterisk follows results filed as active; . = no result shown.

SMILES | MC4R antagonist | PG9 binder | NR1D1 modulator | MC4R ag barr | NR2E3 ag-1 | NR2E3 ag-2 | MC4R barr conf | MOR-DOR barr ag | NR2E3 ag conf | VP16 counter | others
CCCCCCCCCCOC(=O)Cn1c(COc2ccccc2OC)[n+](C)c2ccccc21 | -11 | 2 | 0 | 19* | 0 | 48 | 16* | 29* | 95* | 69
C#CCn1c(=NC(=O)c2ccco2)sc2cccc(Cl)c21 | -8 | 16* | 18 | 33* | -6 | -52 | 5 | 11 | . | . | PG9 binder conf=16*;PGV04 counter=45*
COc1ccc(CNS(=O)(=O)c2ccc3c(c2)CCN3C(=O)C2CC2)cc1 | 19 | 2 | -3 | 0 | 1 | 49 | . | . | 58 | 48
Cc1[nH]c(C)c2c(=O)n(Cc3ccccc3Cl)ncc12 | -1 | -2 | -5 | -1 | . | -20 | . | . | . | .
CCOC(=O)c1ccc(S(=O)(=O)NC2CCC(C)CC2)cc1 (centres undefined) | 1 | 1 | 2 | 11* | 0 | 70 | 1 | 7 | 51 | 51
N#Cc1c(N)c(C#N)c(-c2ccc3c(c2)OCO3)c2c1CCCC2 | 5 | 11* | 13 | 10* | 2 | 9 | 2 | 4 | . | . | PG9 binder conf=10*;PGV04 counter=23*
COc1ccc(-n2c(C)cc(C(=O)COC(=O)c3ccc(O)cc3O)c2C)cc1 | 9 | -2 | 0 | 11* | 0 | 59 | 3 | 11 | 89* | 49
CC(=O)c1cccc(NC(=O)CNC(=O)c2sc3ccccc3c2Cl)c1 | 9 | 15* | 12 | 19* | -10 | -14 | 24* | 18* | . | . | PG9 binder conf=17*;PGV04 counter=41*
CCOC(=O)c1cccc(-n2c(C)cc(C=O)c2C)c1 | 9 | 2 | -4 | -2 | -1 | -25 | . | . | . | .
Cc1cccc(NC(=O)CNC(=O)c2sc3ccccc3c2Cl)n1 | 4 | 12* | 7 | 11* | -7 | 2 | -1 | 13 | . | . | PG9 binder conf=4;PGV04 counter=41*
Cc1ccc(/C=C2/SC(=S)N(CCCC(=O)Nc3ccc(O)cc3)C2=O)cc1 | 0 | -1 | -3 | 17* | . | 88* | 7 | 8 | 41 | 90*
Cc1ccc(NC(=O)CCC(=O)NNC(=O)NC23CC4CC(CC(C4)C2)C3)cc1C | -1 | 1 | 0 | -4 | 2 | -8 | . | . | . | .
COc1ccc(/C(C)=N/NC(=S)NCCc2ccccc2)c(O)c1 | 4 | -1 | 2 | 7 | 2 | 48 | . | . | -18 | -1
C#CCOCCOCCOCCNc1nc(N2CCN(C(=O)CCCCCCCCCCNC(=O)[C@H](CO)n3cc(CCCSC)nn3)CC2)nc(N2CCN(C(=O)CCCCCCCCCCNC(=O)[C@H](CCCCN)n3cc(C[C@@H](C)CC)nn3)CC2)n1 | . | . | . | . | -1 | . | . | . | . | .
Oc1ccccc1/C=N/NC(=S)NC1CC2CCC1C2 (centres undefined) | 11 | -2 | -1 | 12* | 3 | 48 | -2 | 7 | -164 | -101
CC(C)c1ccc(C(C)NC(=S)NC2CCCCC2)cc1 (centres undefined) | 9 | -1 | 2 | 3 | . | 50 | . | . | 11 | 16
COc1cnc(-c2ccccc2)nc1Oc1cccc(C)c1 | -4 | 0 | -4 | 0 | -3 | 16 | . | . | . | .
CCOC(=O)C1C(=O)CC(C)(O)C(C(=O)OCC)C1c1ccc(OCC)cc1 (centres undefined) | 9 | -2 | 1 | 1 | -1 | 1 | . | . | . | .
COc1cccc(/C=C2/SC(=S)N(CCCC(=O)Nc3ccc(O)cc3)C2=O)c1 | -4 | -2 | 6 | 9.9* | 1 | 54 | 20* | 5 | 15 | 70
O=C(CCOc1ccccc1)Nc1ccc(Br)cc1 | 24 | 0 | -8 | 0 | -1 | -63 | . | . | . | .
CCCn1c(=S)[nH]c2cc(C(=O)N3CCN(c4ccccc4)CC3)ccc2c1=O | 0 | 0 | 4 | -2 | . | -10 | . | . | . | .
Fc1ccc(-n2nnnc2-c2cnc(-c3cccs3)nc2C(F)(F)F)cc1 | 21 | -2 | 8 | 11* | 0 | 88* | -1 | 7 | 92* | 69
O=C(N/N=C/c1ccc(O)cc1)c1ccc(COc2cc(Cl)ccc2Cl)o1 | 5 | -2 | 0 | 26* | 2 | 54 | 40* | 9 | 42 | -17
Cc1ccccc1S(=O)(=O)N1[C@@H](c2ccc(Cl)cc2)C(C(=O)O)=CC[C@H]1c1ccc(Cl)cc1 | 2 | 0 | -3 | -1 | . | 65 | . | . | 27 | 19
Cc1cc(/C=N/n2cnnc2)c(C)n1-c1ccc(OCc2ccc(Cl)cc2Cl)cc1 | -17 | . | . | 14* | 2 | 111* | 5 | 5 | 98* | 89*
O=C(Nc1nnc(SCc2ccc(F)cc2)s1)c1ccc2ncsc2c1 | 4 | 9.7* | 12 | 17* | . | -138 | -1 | 3 | . | . | PG9 binder conf=19*;PGV04 counter=25*
Cc1cccc(-c2nsc(SCC(=O)Nc3nccs3)n2)c1 | 6 | 10* | 8 | 13* | 6 | 4 | 0 | 8 | . | . | PG9 binder conf=9.2*;PGV04 counter=12*
